From PubChem
INS-1E rescue: preserves ATP levels in cytokine-treated INS-1E cells; hit rate 0.1% among 20,000; protection from cytokine-induced ATP loss, % at 10 µM; INS-1E cytokine-induced death, ATP luminescence, 48 h; normalised: neutral wells 0, positive control 100;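 active = mean replicate protection from cytokine-induced ATP loss at least 50% and at least 75% of replicates each reaching 50%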
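Assay system: INS-1E rat insulinoma cells. Amount: 8000 cells per well. Medium: phenol-red-free RPMI with 5% fetal bovine serum. Reagent: IL-1β, TNF-α and IFN-γ cytokine mix. Doses: one compound concentration, pin transfer. Schedule: 48 h co-treatment, 10 min post-lysis read. Detection: CellTiter-Glo luminescence measuring cellular ATP.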
T cruzi HTS: inhibitors of intracellular Trypanosoma cruzi. intracellular Trypanosoma cruzi in host cells, plate reader. activity score (inhibition), % at 5.01 µM. hit rate 4.9% among 22,000; in the data active = activity score above about 55%;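 also: parasites and compound incubated about four days before reading; 0% = median of neutral control wells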
YB-1 expr inh: YB-1 expression inhibition | AID 434959 | U2OS, qRT-PCR YB-1 vs CDIP delta delta Cp, 16 h; hits give high values; zero = DMSO, each unit about twofold | delta delta Cp (YB-1 minus CDIP) (no concentration beside the values) | hit rate 0.37% among 30,000;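 active = delta delta Cp rounded down to an integer at or above 3, about 3 SD of DMSO wells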;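 also: higher means less YB-1 transcript or more CDIP transcript relative to DMSO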
An asterisk follows results filed as active; ? = inconclusive; . = no result given. Shown is part of a subset that was picked to be rich in hits.

SMILES | INS-1E rescue | T cruzi HTS | YB-1 expr inh
Cc1ccc(S(=O)(=O)N(C)C[C@H]2Oc3ccc(NC(=O)Nc4ccc(C(F)(F)F)cc4)cc3CC(=O)N([C@H](C)CO)C[C@H]2C)cc1 | -5 | 64* | 0.091
C[C@H](CO)N1C[C@H](C)[C@H](CN(C)Cc2ccc(C(F)(F)F)cc2)Oc2c(NC(=O)CCCCCC(=O)Nc3ccccc3N)cccc2C1=O | 9 | 73* | -0.53
O=C(CCCCCCC(=O)Nc1ccccc1O)N/N=C/c1cccc(OCCO)c1 | -11 | -1 | -0.2
O=C(CCCCC(=O)N/N=C/c1cccs1)NO | 6 | 15 | -0.19
Cc1ccc(S(=O)(=O)Nc2cccc3c2O[C@H](CN(C)Cc2ccc(C(=O)Nc4ccccc4N)cc2)[C@H](C)CN([C@H](C)CO)C3=O)cc1 | 23 | 50 | -0.34
C[C@@H]1CN([C@@H](C)CO)C(=O)Cc2cc(NC(=O)Nc3cccc4ccccc34)ccc2O[C@@H]1CN(C)Cc1ccc(Cl)c(Cl)c1 | -62 | 65* | 0.071
CC(=O)O[C@@H]1CC2C(C)(C)C=CC(=O)[C@]2(C)C2CC[C@@]3(C)[C@H](c4ccoc4)OC(=O)C4OC43[C@@]21C (stereo partly drawn) | . | . | -0.33
C[C@H](CO)N1C[C@H](C)[C@H](CN(C)C(=O)Nc2ccc3c(c2)OCO3)Oc2ncc(-c3cccc(C(F)(F)F)c3)cc2C1=O | . | 67* | -0.0047
COC(=O)c1ccc(CSc2nc(-c3cccs3)cc(C(F)(F)F)n2)cc1 | . | . | -0.25
C[C@H]1CN([C@@H](C)CO)C(=O)c2cccc(NC(=O)c3ccncc3)c2O[C@@H]1CN(C)CC1CCCCC1 | -16 | 86* | -0.63
CC1(C)COC(CCC/C=N/NC(=O)c2ccccc2O)OC1 | -11 | -10 | -0.32
CCN(CC)C(=S)C(=O)Nc1cc(C(F)(F)F)cc(C(F)(F)F)c1 | . | . | -0.47
O=C(O)CCNC(=O)Nc1ccccc1 | . | . | -0.11
O=c1onc(-c2cccc(Cl)c2)n1-c1ccccc1 | . | . | -0.31
CSc1ccc(C2N[C@@H](C(=O)O)C(C)(C)S2)cc1 (stereo partly drawn) | . | . | 0.13
COc1ccc(-n2c(CC#N)nnc2SCc2c(C)c(C)c(C)c(C)c2C)cc1 | . | . | -0.43
C[C@H](CO)N1C[C@H](C)[C@H](CN(C)CC2CCCCC2)Oc2c(NC(=O)Nc3ccccc3)cccc2C1=O | -38 | 11 | 3.1*
C[C@H]1CN([C@@H](C)CO)C(=O)Cc2cc(NS(=O)(=O)c3ccc(F)cc3)ccc2O[C@H]1CN(C)Cc1ccc(-c2ccccc2)cc1 | -28 | 30 | -0.14
O=C(O)c1c2c(nc3ccccc13)CCC(c1ccccc1)C2 (stereo not drawn) | . | . | -0.024
C[C@H](CO)N1C[C@H](C)[C@H](CN(C)Cc2ccc(C(=O)Nc3ccccc3N)cc2)Oc2c(NC(=O)c3ccncc3)cccc2C1=O | -4 | -27 | -0.47
C[C@H](CO)N1C[C@H](C)[C@H](CN(C)S(=O)(=O)c2cccc(F)c2)Oc2ncc(C#Cc3ccccc3)cc2C1=O | . | 51 | -0.24
COc1ccc(C(=O)Oc2ccc(C)c3c2C(=O)OC(C)C3)c2c1C(=O)OC(C)C2 (stereo not drawn) | . | . | -0.2
C[C@H]1CN([C@@H](C)CO)C(=O)c2cc(NC(=O)Nc3ccc(C(F)(F)F)cc3)ccc2O[C@H]1CN(C)Cc1ccc(C(F)(F)F)cc1 | -14 | ? | -0.38
C[C@H]1CN([C@@H](C)CO)C(=O)c2cccc(NC(=O)Nc3cccc4ccccc34)c2O[C@H]1CN(C)C(=O)Nc1ccc(C(F)(F)F)cc1 | -29 | 63* | 0.0057
C[C@H](CO)N1C[C@H](C)[C@H](CN(C)Cc2ccc(-c3ccccc3)cc2)Oc2c(NC(=O)c3nc4ccccc4s3)cccc2C1=O | -42 | 60* | -0.27
SMILES | INS-1E rescue | T cruzi HTS | YB-1 expr inh
O=C(c1cc2nc(-c3ccco3)cc(C(F)(F)F)n2n1)N(Cc1ccccc1)Cc1ccccc1 | . | . | 0.2
COc1ccc(CN(C)C[C@@H]2Oc3ccc(NS(=O)(=O)c4ccc(Cl)cc4)cc3CC(=O)N([C@@H](C)CO)C[C@@H]2C)cc1 | 2 | 3 | -0.21
O=C(Nc1sc2c(c1C(=O)Nc1ccccc1)CCCC2)c1ccccc1 | . | . | -0.15
O=C(NO)c1ccc(C(=O)N/N=C/c2cc(F)ccc2O)cc1 | 9 | -15 | -0.0059
C[C@@H]1CN([C@H](C)CO)C(=O)Cc2cc(NC(=O)Nc3cccc4ccccc34)ccc2O[C@H]1CN(C)CC1CCCCC1 | 1 | 68* | -0.36
COc1ccc(NC(=O)Nc2cccc3c2O[C@H](CN(C)C(=O)Nc2ccc(C(F)(F)F)cc2)[C@H](C)CN([C@H](C)CO)C3=O)cc1 | 3 | 1 | -0.47
C[C@H](CO)N1C[C@H](C)[C@@H](CN(C)Cc2ccc(Oc3ccccc3)cc2)Oc2c(NC(=O)Nc3ccc(F)cc3)cccc2C1=O | -36 | 59* | 0.38
Cc1ccccc1/C=N/NC(=O)CCCCC(=O)NO | 67* | 2 | 0.21
C[C@H]1CN([C@@H](C)CO)C(=O)c2cccc(NC(=O)CCCCCC(=O)Nc3ccccc3N)c2O[C@@H]1CN(C)Cc1ccc(-c2ccccc2)cc1 | -13 | 67* | -0.16
O=C(NO)c1cccc(C(=O)N/N=C/c2ccc3c(c2)OCCO3)c1 | 0 | -14 | -0.034
Cc1ccc(S(=O)(=O)Nc2ccc3c(c2)CC(=O)N([C@H](C)CO)C[C@@H](C)[C@@H](CN(C)S(=O)(=O)c2ccc(Cl)cc2)O3)cc1 | -10 | 66* | 0.16
CCN(CC)c1ccc(/C=N/NC(=O)CCCCCCC(=O)Nc2ccccc2O)c(O)c1 | -8 | 66* | -0.37
C[C@H](CO)N1C[C@H](C)[C@H](CN(C)Cc2ccccc2)Oc2ccc(NS(=O)(=O)c3ccc(Cl)cc3)cc2CC1=O | 18 | -25 | 0.0039
C[C@@H]1CCCCO[C@H](CN(C)CC2CCCCC2)[C@@H](C)CN([C@H](C)CO)C(=O)c2cc(NC(=O)Nc3ccc(F)cc3)ccc2O1 | -23 | 67* | -0.18
Cc1ccc(S(=O)(=O)Nc2ccc3c(c2)C(=O)N([C@H](C)CO)C[C@@H](C)[C@H](CN(C)Cc2ccc(Cl)c(Cl)c2)O3)cc1 | -17 | 25 | -0.0009
C[C@H](CO)N1C[C@H](C)[C@H](CN(C)CC2CC2)Oc2c(NS(=O)(=O)c3cn(C)cn3)cccc2C1=O | 1 | -7 | 0.22
Cc1ccc2nc(S/C=C/C(=O)c3ccccc3)[nH]c2c1 | . | . | -0.34
C[C@H]1CN([C@@H](C)CO)C(=O)Cc2cc(NC(=O)Nc3cccc4ccccc34)ccc2O[C@H]1CN(C)Cc1ccc(C(=O)Nc2ccccc2N)cc1 | -9 | 74* | -0.32
CC(C)NC(=O)Nc1ccc2c(c1)CC(=O)N([C@@H](C)CO)C[C@@H](C)[C@@H](CN(C)Cc1ccc(C(=O)Nc3ccccc3N)cc1)O2 | -23 | 40 | -0.32
O=C(NO)c1cccc(C(=O)N/N=C/c2ccc(OCc3ccccc3)cc2O)c1 | -94 | 21 | 0.076
CCCC(O)C#Cc1cnc2c(c1)C(=O)N([C@H](C)CO)C[C@H](C)[C@H](CN(C)S(=O)(=O)c1ccc(F)cc1)O2 (stereo partly drawn) | . | 18 | -0.18
